Experimental data taken from BindingDB's records for doi:10.1021/jm0009538 (Paris-Sud University, 2000).

Target: 5-hydroxytryptamine receptor 4 (Homo sapiens, UniProt Q13639)
Assay: Concentration required to produce half-maximal response against 5-hydroxytryptamine receptor in the presence of 10 nM compound in isolated human atrial myocytes
Outline: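 Whole-cell patch clamp on enzymatically dissociated human atrial myocytes, room temperature (19–25 °C); Cs-based internal, pCa 8.5; I_Ca at 0 mV every 8 s, peak minus current at end of 400-ms pulse.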

Chain of 5-hydroxytryptamine receptor 4 (Q13639 whole entry): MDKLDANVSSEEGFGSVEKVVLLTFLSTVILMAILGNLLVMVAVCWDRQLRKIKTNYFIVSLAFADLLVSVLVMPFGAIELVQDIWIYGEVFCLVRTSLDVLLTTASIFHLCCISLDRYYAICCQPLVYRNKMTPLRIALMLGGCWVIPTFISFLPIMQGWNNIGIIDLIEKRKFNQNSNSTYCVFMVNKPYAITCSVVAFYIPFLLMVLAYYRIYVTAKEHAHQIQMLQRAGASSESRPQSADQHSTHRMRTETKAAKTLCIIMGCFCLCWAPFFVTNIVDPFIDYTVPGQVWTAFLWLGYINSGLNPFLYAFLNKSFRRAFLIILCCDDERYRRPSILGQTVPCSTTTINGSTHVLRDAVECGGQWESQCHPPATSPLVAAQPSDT

COc1cc(N)c(Cl)cc1C(=O)OCCN1CCN(c2ncccn2)CC1 [4-Amino-5-chloro-2-methoxy-benzoic acid 2-(4-pyrimidin-2-yl-piperazin-1-yl)-ethyl ester]
EC50: 66 nM
